Experiments:
[1] = molecular target: Tyrosine-protein kinase Lck (Homo sapiens) (UniProt P06239); test: Inhibition of Lck at 1 uM
In short: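 Single-point screen within a 108-kinase selectivity panel. Each kinase was tested with inhibitor at 0.1 and 1.0 micromolar, and activity was recorded as percent inhibition.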

[2] = Inhibition of PKA at 1 uM; values are per cent of control
[3] = molecular target: Serine/threonine-protein kinase PLK2 (Homo sapiens) (UniProt Q9NYY3); test: Inhibition of Snk at 0.1 uM; values are per cent of control
Serine/threonine-protein kinase PLK2 (Homo sapiens), sequence (Q9NYY3 whole entry, looked up): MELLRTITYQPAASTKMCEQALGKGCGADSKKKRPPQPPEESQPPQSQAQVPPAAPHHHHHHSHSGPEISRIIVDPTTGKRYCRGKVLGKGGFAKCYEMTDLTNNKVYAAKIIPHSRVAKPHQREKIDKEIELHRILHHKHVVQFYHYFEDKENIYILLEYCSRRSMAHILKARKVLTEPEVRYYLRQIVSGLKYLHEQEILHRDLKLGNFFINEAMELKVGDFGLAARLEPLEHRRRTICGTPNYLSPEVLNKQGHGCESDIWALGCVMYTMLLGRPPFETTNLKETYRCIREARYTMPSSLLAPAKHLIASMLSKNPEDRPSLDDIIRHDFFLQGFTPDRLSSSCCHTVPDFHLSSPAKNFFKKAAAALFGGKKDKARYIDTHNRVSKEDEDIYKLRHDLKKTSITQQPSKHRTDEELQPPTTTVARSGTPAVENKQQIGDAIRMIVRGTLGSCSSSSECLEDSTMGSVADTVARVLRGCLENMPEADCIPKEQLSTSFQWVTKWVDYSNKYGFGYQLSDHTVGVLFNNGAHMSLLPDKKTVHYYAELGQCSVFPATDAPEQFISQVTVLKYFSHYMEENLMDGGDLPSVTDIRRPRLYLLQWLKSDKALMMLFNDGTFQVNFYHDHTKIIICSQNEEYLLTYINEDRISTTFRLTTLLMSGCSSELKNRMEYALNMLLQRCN

[4] = molecular target: T1, Ephrin type-B receptor 3 (Homo sapiens) (UniProt P54753); test: Inhibition of EphB3 at 1 uM; values are per cent of control
T1 sequence (whole entry): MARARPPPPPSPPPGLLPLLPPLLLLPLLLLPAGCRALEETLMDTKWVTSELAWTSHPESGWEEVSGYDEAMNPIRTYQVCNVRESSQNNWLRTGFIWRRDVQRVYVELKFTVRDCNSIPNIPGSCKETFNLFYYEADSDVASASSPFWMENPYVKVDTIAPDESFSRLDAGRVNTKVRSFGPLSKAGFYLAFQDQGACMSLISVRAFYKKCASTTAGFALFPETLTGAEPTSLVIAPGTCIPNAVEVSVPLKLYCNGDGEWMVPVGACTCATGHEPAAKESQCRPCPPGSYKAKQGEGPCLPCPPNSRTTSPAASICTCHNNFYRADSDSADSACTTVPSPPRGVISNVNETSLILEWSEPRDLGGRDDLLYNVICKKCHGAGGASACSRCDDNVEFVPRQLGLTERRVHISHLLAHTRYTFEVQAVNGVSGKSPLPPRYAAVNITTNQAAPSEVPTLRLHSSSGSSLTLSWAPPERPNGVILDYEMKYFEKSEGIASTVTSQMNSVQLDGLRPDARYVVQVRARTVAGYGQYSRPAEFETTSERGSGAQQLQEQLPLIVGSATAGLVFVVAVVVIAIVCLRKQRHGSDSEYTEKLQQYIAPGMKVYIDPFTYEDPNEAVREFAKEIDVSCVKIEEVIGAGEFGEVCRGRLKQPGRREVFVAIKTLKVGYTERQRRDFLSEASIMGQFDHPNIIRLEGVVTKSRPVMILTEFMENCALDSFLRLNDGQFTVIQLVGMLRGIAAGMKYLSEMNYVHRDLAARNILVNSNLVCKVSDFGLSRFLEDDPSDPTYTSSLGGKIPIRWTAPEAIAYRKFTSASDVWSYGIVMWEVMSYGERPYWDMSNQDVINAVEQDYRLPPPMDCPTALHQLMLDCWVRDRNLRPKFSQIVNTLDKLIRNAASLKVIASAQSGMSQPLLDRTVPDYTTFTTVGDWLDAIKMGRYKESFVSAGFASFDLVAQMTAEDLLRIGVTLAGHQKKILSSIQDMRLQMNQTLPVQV

[5] = molecular target: T2, Interleukin-1 receptor-associated kinase 4 (Homo sapiens) (UniProt Q9NWZ3); test: Inhibition of IRAK4 at 0.1 uM; values are per cent of control
T2 sequence (whole entry): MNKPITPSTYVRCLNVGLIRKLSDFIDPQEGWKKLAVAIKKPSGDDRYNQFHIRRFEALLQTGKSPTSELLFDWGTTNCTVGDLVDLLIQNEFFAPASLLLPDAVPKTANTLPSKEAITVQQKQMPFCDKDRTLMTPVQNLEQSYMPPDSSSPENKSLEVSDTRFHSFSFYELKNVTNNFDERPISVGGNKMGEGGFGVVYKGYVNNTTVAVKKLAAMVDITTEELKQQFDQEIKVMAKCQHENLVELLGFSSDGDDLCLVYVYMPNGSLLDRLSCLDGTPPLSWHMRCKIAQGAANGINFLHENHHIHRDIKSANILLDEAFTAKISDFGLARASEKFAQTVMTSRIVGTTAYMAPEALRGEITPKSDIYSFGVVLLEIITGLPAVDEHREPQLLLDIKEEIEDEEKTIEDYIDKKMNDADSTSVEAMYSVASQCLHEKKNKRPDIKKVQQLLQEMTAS

[6] = molecular target: Mitogen-activated protein kinase 1 (Homo sapiens) (UniProt P28482); test: Inhibition of MAPK1 at 0.1 uM; values are per cent of control
Mitogen-activated protein kinase 1 (Homo sapiens), sequence (P28482 whole entry): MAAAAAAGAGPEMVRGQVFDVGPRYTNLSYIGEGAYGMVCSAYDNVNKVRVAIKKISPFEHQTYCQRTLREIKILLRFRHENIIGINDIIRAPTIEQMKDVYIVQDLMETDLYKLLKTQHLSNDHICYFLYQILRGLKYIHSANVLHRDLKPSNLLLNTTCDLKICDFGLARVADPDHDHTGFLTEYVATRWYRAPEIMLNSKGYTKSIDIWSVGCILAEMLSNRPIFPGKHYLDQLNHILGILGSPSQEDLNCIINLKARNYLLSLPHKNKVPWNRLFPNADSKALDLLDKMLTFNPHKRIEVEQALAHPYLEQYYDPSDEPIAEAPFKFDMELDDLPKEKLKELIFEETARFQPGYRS

[7] = molecular target: Serine/threonine-protein kinase 33 (Homo sapiens) (UniProt Q9BYT3); test: Inhibition of STK33 at 0.1 uM; values are per cent of control
Serine/threonine-protein kinase 33 (Homo sapiens), sequence (Q9BYT3 whole entry, looked up): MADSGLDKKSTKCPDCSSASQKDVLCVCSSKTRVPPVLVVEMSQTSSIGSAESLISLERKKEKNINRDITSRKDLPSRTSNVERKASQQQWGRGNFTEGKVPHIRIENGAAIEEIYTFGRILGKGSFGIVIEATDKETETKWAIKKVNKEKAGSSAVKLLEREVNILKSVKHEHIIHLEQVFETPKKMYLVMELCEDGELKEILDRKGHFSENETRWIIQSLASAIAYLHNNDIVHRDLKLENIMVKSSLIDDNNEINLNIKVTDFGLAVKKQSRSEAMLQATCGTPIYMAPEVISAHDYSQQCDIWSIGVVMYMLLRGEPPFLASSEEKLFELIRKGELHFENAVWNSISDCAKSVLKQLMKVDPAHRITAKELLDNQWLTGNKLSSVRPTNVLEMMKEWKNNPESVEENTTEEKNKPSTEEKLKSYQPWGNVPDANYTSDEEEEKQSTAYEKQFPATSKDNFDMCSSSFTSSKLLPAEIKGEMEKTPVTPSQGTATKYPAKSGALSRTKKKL

[8] = molecular target: T3, cGMP-dependent protein kinase 1 (Homo sapiens) (UniProt Q13976); test: Inhibition of PKG1beta at 0.1 uM; values are per cent of control
T3 sequence (whole entry): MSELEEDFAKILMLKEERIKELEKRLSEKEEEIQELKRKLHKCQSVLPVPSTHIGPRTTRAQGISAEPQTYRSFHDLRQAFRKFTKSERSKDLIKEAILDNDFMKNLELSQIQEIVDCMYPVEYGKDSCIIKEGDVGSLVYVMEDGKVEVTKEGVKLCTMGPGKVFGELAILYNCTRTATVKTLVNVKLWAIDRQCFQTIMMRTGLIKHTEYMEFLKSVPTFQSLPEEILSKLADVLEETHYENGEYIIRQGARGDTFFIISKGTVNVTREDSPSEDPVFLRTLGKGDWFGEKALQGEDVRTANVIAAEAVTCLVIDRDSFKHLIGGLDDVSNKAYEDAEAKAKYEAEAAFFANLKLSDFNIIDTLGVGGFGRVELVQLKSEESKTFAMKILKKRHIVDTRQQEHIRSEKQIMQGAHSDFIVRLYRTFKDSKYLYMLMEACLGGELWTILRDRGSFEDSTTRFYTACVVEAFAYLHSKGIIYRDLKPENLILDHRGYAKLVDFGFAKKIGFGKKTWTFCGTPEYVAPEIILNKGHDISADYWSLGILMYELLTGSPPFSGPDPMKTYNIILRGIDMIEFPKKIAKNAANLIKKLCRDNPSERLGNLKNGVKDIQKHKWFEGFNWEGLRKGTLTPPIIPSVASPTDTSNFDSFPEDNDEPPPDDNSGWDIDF

Tyrosine-protein kinase Lck (Homo sapiens), sequence (P06239 2-509 limits assumed): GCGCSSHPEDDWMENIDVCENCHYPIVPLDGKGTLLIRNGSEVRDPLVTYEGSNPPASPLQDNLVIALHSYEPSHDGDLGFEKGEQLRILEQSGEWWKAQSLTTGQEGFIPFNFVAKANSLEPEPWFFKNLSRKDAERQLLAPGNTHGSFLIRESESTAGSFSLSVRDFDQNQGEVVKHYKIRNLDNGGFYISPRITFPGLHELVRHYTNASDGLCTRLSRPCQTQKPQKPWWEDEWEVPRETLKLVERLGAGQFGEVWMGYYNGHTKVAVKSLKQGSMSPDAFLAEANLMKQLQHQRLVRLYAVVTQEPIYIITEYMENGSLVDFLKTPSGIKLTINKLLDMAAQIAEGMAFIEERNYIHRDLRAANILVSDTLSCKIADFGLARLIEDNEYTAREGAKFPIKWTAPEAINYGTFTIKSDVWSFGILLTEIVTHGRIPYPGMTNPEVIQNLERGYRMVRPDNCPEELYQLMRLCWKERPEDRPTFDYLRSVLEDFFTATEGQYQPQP

Row | inhibition [1] [%] | residual activity [2] [%] | residual activity [3] [%] | residual activity [4] [%] | residual activity [5] [%] | residual activity [6] [%] | residual activity [7] [%] | residual activity [8] [%] | SMILES
1 | 0 | 6 | 90 | 105 | 6 | 85 | 76 | 95 | Cc1ccc2cc(-c3n[nH]c4ccc(NC5CCNC5)cc34)[nH]c2c1 (stereo unspecified)
2 | 9 | 5 | 78 | 119 | 25 | 88 | 13 | 83 | Cc1ccc2cc(-c3n[nH]c4ccc(NC5CCN(Cc6ccccc6)CC5)cc34)[nH]c2c1
